Assay results from the RNAGym collection of RNA variant scans (doi:10.1126/science.aae0568).
This sample holds only a part of the variants without activity.

B1: tRNA (parent)
chain: GUUCCGUUGGCGUAAUGGUAACGCGUCUCCCUCCUAAGGAGAAGACUGCGGGUUCGAGUCCCGUACGGAACG

Variants of: B1
Experiment: yeast fitness relative to wild type (ratio to wild type); higher = fitter; tRNA-Arg(CCU), competitive growth, 37 C, YPD
Summary of the method: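 Amplicons of the tRNA-Arg(CCU) gene were sequenced, 100-nucleotide paired-end, from the start population and from each end population of a pooled yeast competition. The competition, in six parallel replicates, lasted 24 hours in YPD at 37°C. Fitness relative to wild type was calculated from changes in genotype frequencies. Genotypes had to have ≥ 100 starting reads, and estimates < 0.5 were set to 0.5.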

Variant | yeast fitness
C11U U16C U28C A43C | ≤ 0.5
G12A A15C G58C | ≤ 0.5
C11U C22G C30U U54C | ≤ 0.5
G12A A14C U16C C31U C49G C60A | ≤ 0.5
C11U C27G C31G G39C G56A C61A A69G | 0.641
C11U G23C G58A A70U | 0.541
C11U G25C C29G A43G C49G | 0.546
C11U C30A C55G A57C | ≤ 0.5
C11U G50A C66A | ≤ 0.5
C11U U28C G44C U64C | ≤ 0.5
C11U U16A U64A | 0.514
C11U C31A A42G C55A | ≤ 0.5
C11U A45C C49U | 0.765
C11U U19A G41A C60G A65G | ≤ 0.5
C11U C30U A65C | ≤ 0.5
C11U G56A G67U | 0.526
C11U C24G C27G G52A | 0.551
C11U C27G A36G G63C C66U | ≤ 0.5
C11U G25A C29U G67A A70U | ≤ 0.5
C11U U26A C34G G68C | ≤ 0.5
C11U A57U A70C | 0.512
C11U U19A A37C A40C G63A | ≤ 0.5
G12A A14G C30G A70U | 0.616
C11U A40C G51A C61U A69C | ≤ 0.5

Variant | yeast fitness
C11U U26C U47C | 0.799
C11U U26C U47A | 0.555
C11U U26G G67C | ≤ 0.5
C11U C49U A65G | 0.76
C11U C22A C31U G68C | ≤ 0.5
C11U G25C A40U C49G G63C | ≤ 0.5
C11U A70G | 0.978
C11U C30A C49U G67U | ≤ 0.5
C11U G12A C27U G52A C62U | ≤ 0.5
C11U U13C U28C A42U C55A G56A | ≤ 0.5
C11U A42G C60A | ≤ 0.5
C11U U19A A43U A65U | 0.53
C11U A40G C61G | ≤ 0.5
C11U G50A A69C | 0.522
C11U C29U C49A | ≤ 0.5
C11U U64G | 0.739
C11U U53C | 0.652
C11U C29G C33U | ≤ 0.5
C11U U19G A20U | 0.764
C11U U13A A40C U64C | ≤ 0.5
C11U U32G C62A | 0.618
C11U U19A G63C | 0.53
G12A A14C A20C A42G G44A | ≤ 0.5
C11U C62U A70G | 0.753

Variant | yeast fitness
C11U A57U A65U | 0.653
G12A A15G C27A | ≤ 0.5
C11U G48C | 0.882
C11U G48U | 0.853
C11U A37U G38A | ≤ 0.5
C11U G25C A40U C49U | ≤ 0.5
C11U U28A A69C | 0.58
C11U C62G G63A | 0.529
C11U C31G A45G G56U | ≤ 0.5
C11U C49U A70C | 0.672
C11U C27U C31A U35C C55G C62U C66U A70C | ≤ 0.5
C11U U59A A69C | 0.537
C11U G50A G56A | 0.781
C11U A45U G58C A69C | ≤ 0.5
C11U G25C C31U | 0.679
C11U G18C C31A | ≤ 0.5
C11U C24G A70G | 0.649
C11U C55A C62U | ≤ 0.5
C11U A40C U53A A69C A70U | ≤ 0.5
C11U U13A C22G C24A C46G C55U | ≤ 0.5
C11U C27G G39C | ≤ 0.5
C11U A45G C49A | 0.567
C11U G38C | 0.715
C11U G17C C30A C33G C61U | 0.581

Variant | yeast fitness
C11U U16A | 0.819
C11U U28C C29G C60A | ≤ 0.5
C11U U28A | 0.682
C11U C24G C33A A40C | 0.955
C11U C33G A36U A42G | ≤ 0.5
C11U U47A | 0.808
C11U C60U C62G | 0.588
C11U C60U C62U | ≤ 0.5
C11U G58C | 0.925
C11U C30A G39A U47A G63C | ≤ 0.5
C11U C31U A65C | 0.52
G12A A14C C31G A65C | ≤ 0.5
C11U G17A G48A G51C C60A U64C | 0.623
C11U U13C A15G C46A | 0.631
G12A A14U A21U U32G A37G A45G C55A | ≤ 0.5
C11U U26A A43U A65C A70G | ≤ 0.5
C11U U32C C33U C62U A65G | ≤ 0.5
C11U A40C U53A | 0.586
C11U C30G | 0.694
C11U C49G A57G | ≤ 0.5
C11U C30U C49U | 0.646
C11U C24G C33G | 0.541
C11U A36U C60A | ≤ 0.5
C11U C30U U47A G67C | ≤ 0.5

Variant | yeast fitness
C11U C29U G39A | 0.619
C11U G23A | 0.952
C11U C30A U32G C49U C55G | ≤ 0.5
G12A A15C C62U C66G | ≤ 0.5
C11U G23A C33G A69C | ≤ 0.5
C11U U32A C34U | ≤ 0.5
C11U C29U C66G | ≤ 0.5
C11U C29U C66A | 0.553
C11U G12A | 0.998
C11U G51C | 0.718
C11U C46U U59C | 0.767
C11U C34U G48A | ≤ 0.5
C11U G25C A36U | 0.547
C11U U19A A42G U59A C60U | ≤ 0.5
C11U C46G | 0.986
C11U C34G A42C | ≤ 0.5
C11U G18C C33G G44A C46G C66U | 0.606
C11U C31A G67A | ≤ 0.5
C11U U35C U64A | ≤ 0.5
C11U U26C U47A G50A | ≤ 0.5
C11U A40G | 0.866
C11U C31G | 0.791
G12A A14G C24G C31U C55A | ≤ 0.5
C11U G17A | 0.961

Variant | yeast fitness
C11U G68A | 0.878
C11U C29U A40C C49G | 0.648
C11U G12A C24U C34G | ≤ 0.5
C11U G12A A14G U53C | ≤ 0.5
C11U U16A C55A | ≤ 0.5
C11U C27G A43C | 0.577
C11U C27G A43U | 0.52
C11U U26G U32A A43C U53C A70U | ≤ 0.5
C11U U53A C62A | ≤ 0.5
C11U C22G U47C U53G | ≤ 0.5
C11U G41A G58A | 0.768
C11U C66G | 0.745
C11U C66A | 0.65
C11U G18A G23C C34U U59A A70C | ≤ 0.5
C11U U54C G56A | ≤ 0.5
C11U C34G G50C | 0.576
C11U G17C A20C | ≤ 0.5
C11U C22U G44C U64G | 0.534
C11U U26A A36U | ≤ 0.5
C11U A36U A43C A57G | 1.1
C11U A43C G68A | 0.545
C11U A65U G67C | ≤ 0.5
C11U C31G A43C | 0.654
C11U G56A | 0.901

Variant | yeast fitness
C11U C24G C27G A36U G38C C60G C66A | ≤ 0.5
C11U C24G C29U G50A G58C G63A C66U G68A | ≤ 0.5
C11U A37C C46G C60U C61A | 0.536
C11U G44A | 1.03
C11U G44C | 0.974
C11U C30U A42U G51A A57U A65U A70U | ≤ 0.5
C11U U19C C22G G25C C33U G39C C62G | ≤ 0.5
C11U C31A A57C | ≤ 0.5
C11U C22U A70G | 0.644
G12A A14U C66A A70G | ≤ 0.5
C11U G48A G51C C60A U64C | 0.887
C11U A37G A57G A70C | ≤ 0.5
C11U C29G C33U G39U C60U A65U A69U | ≤ 0.5
C11U A43G A57U | 0.568
C11U C22G G52C G56C | ≤ 0.5
C11U G12A G18C U47C G68C | ≤ 0.5
C11U C31A C55G C60A A70G | 0.535
C11U G18A A37G | ≤ 0.5
C11U A37C G56A | ≤ 0.5
C11U C29U A57U C61U | ≤ 0.5
C11U U54C A57G | 0.553
C11U C29U G67A | 0.57
G12A A15C C62G A65C | ≤ 0.5
